For 20 molecules, IC50 results are on record in ChEMBL document CHEMBL1153344, “Synthesis of casimiroin and optimization of its quinone reductase 2 and aromatase inhibitory activities” (J Med Chem, 2009).

In experiment [1] the target is T1, Ribosyldihydronicotinamide dehydrogenase [quinone] (Homo sapiens, UniProt P16083).
T1 sequence (P16083 whole entry): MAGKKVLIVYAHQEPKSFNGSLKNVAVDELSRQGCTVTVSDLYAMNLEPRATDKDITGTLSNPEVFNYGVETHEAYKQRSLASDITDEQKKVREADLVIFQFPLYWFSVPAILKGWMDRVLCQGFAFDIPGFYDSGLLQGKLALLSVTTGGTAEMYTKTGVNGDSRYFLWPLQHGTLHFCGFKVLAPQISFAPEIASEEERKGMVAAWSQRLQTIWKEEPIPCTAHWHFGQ
The experiment is described as follows: Inhibition of human quinone reductase 2 expressed in Escherichia coli BL21(DE3) incubated at 23 degC by MTT assay.

Experiment [2] addresses T2, Aromatase (Homo sapiens, UniProt P11511).
T2 sequence (P11511 whole entry): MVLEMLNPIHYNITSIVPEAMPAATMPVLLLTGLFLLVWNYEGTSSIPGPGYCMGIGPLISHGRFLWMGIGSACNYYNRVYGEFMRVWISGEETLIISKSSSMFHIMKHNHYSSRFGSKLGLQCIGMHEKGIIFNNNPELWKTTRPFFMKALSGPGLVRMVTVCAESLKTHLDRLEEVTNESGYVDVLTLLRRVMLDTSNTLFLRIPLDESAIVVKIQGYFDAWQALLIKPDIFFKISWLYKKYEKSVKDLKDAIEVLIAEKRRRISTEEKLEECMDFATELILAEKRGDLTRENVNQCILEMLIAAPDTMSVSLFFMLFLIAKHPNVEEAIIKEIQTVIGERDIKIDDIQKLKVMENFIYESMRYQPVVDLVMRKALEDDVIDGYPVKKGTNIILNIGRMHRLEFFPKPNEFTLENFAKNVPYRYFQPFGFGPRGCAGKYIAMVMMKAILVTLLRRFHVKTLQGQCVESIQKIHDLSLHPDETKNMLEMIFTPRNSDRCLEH

Experiment [3] is described as follows: Cytotoxicity against mouse Hepa-1c1c7 cells after 72 hrs by sulforhodamine B assay. The experiment is classed as functional, cell-based. Particulars: Hepa-1c1c7, 72 h. Put shortly: (§1)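 Cells seeded at 5.0×10^4 cells/mL in 96-well plates, given compound in 10% DMSO (10 µL) for final 0–20 µg/mL, 72 h incubation; zero-day control plate 30 min at 37 °C. Fixed with cold 50% TCA 30 min at 4 °C, stained 0.4% sulforhodamine B in 1% acetic acid 30 min, dye solubilized in 10 mM Tris base pH 10, absorbance 515 nm.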

The subject of experiment [4] is MCF7. The experiment is described as follows: Cytotoxicity against human MCF7 cells after 72 hrs by sulforhodamine B assay. The experiment is classed as functional, cell-based. Particulars: MCF7, 72 h. Put shortly:
as §1

For experiment [5], the system named is LNCaP. The experiment is described as follows: Cytotoxicity against human LNCAP cells after 72 hrs by sulforhodamine B assay. The experiment is classed as functional, cell-based. Put shortly:
as §1

Experiment [6] can be described thus: Cytotoxicity against human Lu cells after 72 hrs by sulforhodamine B assay. The experiment is classed as functional, cell-based. Put shortly:
as §1

The structures appear in SMILES notation.

Regarding `Cc1cc(=O)[nH]c2ccccc12`, the IC50 in experiment [1] was more than 500 µM; in experiment [2], more than 126 µM; in experiment [3] it was more than 126 µM; in experiment [4], more than 126 µM; in experiment [5], more than 126 µM; in experiment [6], more than 126 µM.

In the case of `COc1cc(OC)c2c(c(C)cc(=O)n2C)c1OC`, the IC50 in experiment [1] was 10.8 µM; in experiment [2], 0.1 µM; in experiment [3], 70.7 µM; in experiment [4], more than 76 µM; in experiment [5], more than 76 µM; in experiment [6] it was 68.5 µM.

With `Cc1cc(=O)n(C)c2c1C(=O)C=CC2=O`, the IC50 was more than 500 µM in experiment [1]; more than 98.4 µM in experiment [2]; 54.1 µM in experiment [3]; 60.5 µM in experiment [4]; 58.1 µM in experiment [5]; 49.2 µM in experiment [6].

In the case of `COc1ccc2c(C)cc(=O)n(C)c2c1OC`, the IC50 in experiment [1] was 9.3 µM; in experiment [2], 5.76 µM; in experiment [3], more than 85.8 µM; in experiment [4], more than 85.8 µM; in experiment [5], more than 85.8 µM; in experiment [6], more than 85.8 µM.

In the case of `COc1cccc2c(C)cc(=O)[nH]c12`, the IC50 was 24.1 µM in experiment [1]; more than 106 µM in experiment [2]; more than 106 µM in experiment [3]; more than 106 µM in experiment [4]; more than 106 µM in experiment [5]; more than 106 µM in experiment [6].

For `COc1cc2c(C)cc(=O)[nH]c2c(OC)c1OC`, the IC50 in experiment [1] is 10 µM; in experiment [2], 18.5 µM; in experiment [3] it was more than 80.3 µM; in experiment [4], more than 80.3 µM; in experiment [5], more than 80.3 µM; in experiment [6], more than 80.3 µM.

For the molecule `COc1c(OC)c(OC)c2c(c(C)cc(=O)n2C)c1OC`, the half-inhibitory concentration (IC50) is more than 500 µM in experiment [1]; 0.76 µM in experiment [2]; more than 68.2 µM in experiment [3]; more than 68.2 µM in experiment [4]; more than 68.2 µM in experiment [5]; more than 68.2 µM in experiment [6].

Take `COc1cc(OC)c2[nH]c(=O)cc(C)c2c1`: the IC50 was 8.8 µM in experiment [1]; more than 91.3 µM in experiment [2]; more than 91.3 µM in experiment [3]; more than 91.3 µM in experiment [4]; more than 91.3 µM in experiment [5]; more than 91.3 µM in experiment [6].

With `Cc1cc(=O)[nH]c2c3c(ccc12)OCO3`, the IC50 was 10.8 µM in experiment [1]; more than 98.5 µM in experiment [2]; more than 98.5 µM in experiment [3]; more than 98.5 µM in experiment [4]; more than 98.5 µM in experiment [5]; more than 98.5 µM in experiment [6].

Regarding `COc1ccc(OC)c2c1c(C)cc(=O)n2C`, the IC50 in experiment [1] was 4.1 µM; in experiment [2], 0.96 µM; in experiment [3], more than 85.7 µM; in experiment [4] it was more than 85.7 µM; in experiment [5], more than 85.7 µM; in experiment [6] it was more than 85.7 µM.

In the case of `COc1cc2c(C)cc(=O)n(C)c2c(OC)c1OC`, the IC50 in experiment [1] is 7 µM; in experiment [2], 2.72 µM; in experiment [3] it was more than 76 µM; in experiment [4] it was more than 76 µM; in experiment [5] it was more than 76 µM; in experiment [6], more than 76 µM.

As for `Cc1cc(=O)n(C)c2c3c(ccc12)OCO3`, the IC50 in experiment [1] is 6.2 µM; in experiment [2], 1.25 µM; in experiment [3], more than 92.1 µM; in experiment [4] it was more than 92.1 µM; in experiment [5] it was more than 92.1 µM; in experiment [6], more than 92.1 µM.

Turning to `COc1cc(OC)c2c(c1)c(C)cc(=O)n2C`, the IC50 in experiment [1] is 1.9 µM; in experiment [2], 0.96 µM; in experiment [3] it was more than 85.8 µM; in experiment [4] it was more than 85.8 µM; in experiment [5], more than 85.8 µM; in experiment [6], more than 85.8 µM.

Regarding `COc1ccc(OC)c2c(C)cc(=O)[nH]c12`, the concentration for half-maximal inhibition (IC50) in experiment [1] was 10.8 µM; in experiment [2], 26.8 µM; in experiment [3], more than 91.2 µM; in experiment [4], more than 91.2 µM; in experiment [5], more than 91.2 µM; in experiment [6] it was more than 91.2 µM.

Take `COc1cc(OC)c2[nH]c(=O)cc(C)c2c1OC`: the IC50 in experiment [1] was found to be 6 µM; in experiment [2], 14.8 µM; in experiment [3], 34.5 µM; in experiment [4], 43 µM; in experiment [5], 45.8 µM; in experiment [6], 35.3 µM.

Take `COc1c(OC)c(OC)c2c(C)cc(=O)[nH]c2c1OC`: the IC50 was more than 500 µM in experiment [1]; 5.68 µM in experiment [2]; more than 71.7 µM in experiment [3]; more than 71.7 µM in experiment [4]; more than 71.7 µM in experiment [5]; more than 71.7 µM in experiment [6].

On to `COc1ccc2c(C)cc(=O)[nH]c2c1OC`, for which the IC50 in experiment [1] is 29.3 µM; in experiment [2] it was 31.5 µM; in experiment [3], more than 91.3 µM; in experiment [4] it was more than 91.3 µM; in experiment [5], more than 91.3 µM; in experiment [6], more than 91.3 µM.

As to `COc1cccc2c(C)cc(=O)n(C)c12`, the IC50 in experiment [1] was 5.8 µM; in experiment [2], 2.02 µM; in experiment [3], more than 98.5 µM; in experiment [4], more than 98.5 µM; in experiment [5] it was more than 98.5 µM; in experiment [6], more than 98.5 µM.

In the case of `Cc1cc(=O)n(C)c2ccccc12`, the IC50 is 18.2 µM in experiment [1]; more than 116 µM in experiment [2]; more than 116 µM in experiment [3]; more than 116 µM in experiment [4]; more than 116 µM in experiment [5]; more than 116 µM in experiment [6].

In the case of `COc1cc(=O)n(C)c2c3c(ccc12)OCO3` [CASIMIROIN], the IC50 in experiment [1] is 54.1 µM; in experiment [2] it was 3.92 µM; in experiment [3], more than 85.8 µM; in experiment [4] it was more than 85.8 µM; in experiment [5], more than 85.8 µM; in experiment [6], more than 85.8 µM.
